Activity calls are given as the source filed them. The calls are words filed in the database; no cut-off is given here.
How the values were obtained:
[1] = test system: A549; assay: Induction of apoptosis in human A549 cells assessed as DNA fragmentation at 2 uM after 48 hrs by agarose gel electrophoresis; assay type: functional, cell-based
Procedure, shortened: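 A549 cells (1×10^6) seeded in six-well plates for 24 h, then exposed to 2 µM compound or roscovitine for 48 h and pelleted. Lysate treated with SDS and RNase-A (2 h, 56 °C), then proteinase K (2 h, 37 °C). DNA precipitated with ammonium acetate/cold ethanol, dissolved in TE, and laddering resolved on 2% agarose gel against a 50 bp marker.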

[2] = test system: A549; assay: Induction of apoptosis in human A549 cells assessed as activation of caspase-3 at 1 to 2 uM after 48 hrs by ELISA relative to control; assay type: functional, cell-based
Procedure, shortened: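 A549 lung cancer cells exposed to 1 and 2 µM compound for 48 h, with roscovitine as positive control. Pellets lysed for 15 min, and supernatant caspase-3 activity read by a commercial colorimetric kit relative to untreated control. Values are mean ± SD of two experiments run in triplicate.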

[3] = test system: A549; assay: Induction of apoptosis in human A549 cells assessed as formation of apoptotic bodies at 2 uM after 48 hrs by Hoechst staining assay; assay type: functional, cell-based
Procedure, shortened: (§1)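 A549 cells (10,000 per 18-mm coverslip) grown 24 h, then given 2 µM compound for 48 h, with 0.001% DMSO vehicle and roscovitine controls. Hoechst 33258 (0.5 mg/mL) in 4% paraformaldehyde was added for 30 min. Randomly chosen fields were imaged by fluorescence microscopy and apoptotic cells scored manually by cytoplasmic condensation, apoptotic bodies and nuclear fragmentation.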

[4] = test system: A549; assay: Induction of apoptosis in human A549 cells assessed as nuclear fragmentation at 2 uM after 48 hrs by Hoechst staining assay; assay type: functional, cell-based; procedure, shortened: as §1
[5] = test system: A549; assay: Induction of apoptosis in human A549 cells assessed as cytoplasmic condensation at 2 uM after 48 hrs by Hoechst staining assay; assay type: functional, cell-based; procedure, shortened: as §1
[6] = test system: A549; assay: Induction of apoptosis in human A549 cells assessed as reduction of Cdk1 expression at 2 uM after 48 hrs by Western blot analysis; assay type: functional, cell-based
Procedure, shortened: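 5×10^5 A549 cells grown 24 h, then treated with 2 µM compound for 48 h. Lysis in ice-cold RIPA with protease inhibitors, protein by Bradford, 50 µg per lane on 12% SDS-PAGE, PVDF transfer. Probed overnight at 4 °C with mouse monoclonal anti-Cdk1, β-actin as loading control, chemiluminescent detection.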

[7] = test system: A549; assay: Cell cycle arrest at human A549 cells assessed as accumulation at G2/M phase at 1 uM after 48 hrs by propidium iodide-staining-based FACS flow cytometric analysis (reference value: 13.17%); assay type: functional
[8] = test system: A549; assay: Cell cycle arrest at human A549 cells assessed as accumulation at S phase at 1 uM after 48 hrs by propidium iodide-staining-based FACS flow cytometric analysis (reference value: 4.48%); assay type: functional
[9] = test system: A549; assay: Cell cycle arrest at human A549 cells assessed as accumulation at S phase at 2 uM after 48 hrs by propidium iodide-staining-based FACS flow cytometric analysis (reference value: 4.48%); assay type: functional
[10] = test system: HeLa; assay: Cytotoxicity against human HeLa cells after 48 hrs by MTT assay; assay type: functional, cell-based
Procedure, shortened: (§2)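 MTT assay: […] were plated in DMEM with 10% FBS and incubated for 24 h at 37 °C under CO2. Compounds diluted in culture medium were added alongside a vehicle control for 48 h. MTT (10 µl of a 5 mg/ml stock) was added for a further 4 h. The supernatant was then removed, the formazan dissolved in DMSO, and absorbance read at 540 nm. IC50 was derived.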

[11] = test system: T47D; assay: Cytotoxicity against human T47D cells after 48 hrs by MTT assay; assay type: functional
[12] = test system: A549; assay: Cell cycle arrest at human A549 cells assessed as accumulation at sub G1 phase at 2 uM after 48 hrs by propidium iodide-staining-based FACS flow cytometric analysis (reference value: 1.02%); assay type: functional
[13] = test system: MDA-MB-231; assay: Cytotoxicity against human MDA-MB-231 cells after 48 hrs by MTT assay; assay type: functional; conditions: MDA-MB-231, 48 h
[14] = test system: MCF7; assay: Cytotoxicity against human MCF7 cells after 48 hrs by MTT assay; assay type: functional, cell-based; conditions: MCF7, 48 h; procedure, shortened: as §2
[15] = test system: DU-145; assay: Cytotoxicity against human DU145 cells after 48 hrs by MTT assay; assay type: functional, cell-based; conditions: DU-145, 48 h; procedure, shortened: as §2
[16] = test system: RXF 393; assay: Cytotoxicity against human RXF393 cells after 48 hrs by MTT assay; assay type: functional; conditions: RXF 393, 48 h
[17] = test system: ACHN; assay: Cytotoxicity against human ACHN cells after 48 hrs by MTT assay; assay type: functional, cell-based; procedure, shortened: as §2
[18] = test system: 786-0; assay: Cytotoxicity against human 786-0 cells after 48 hrs by MTT assay; assay type: functional; conditions: 786-0, 48 h
[19] = test system: A498; assay: Cytotoxicity against human A498 cells after 48 hrs by MTT assay; assay type: functional; conditions: A498, 48 h
[20] = test system: OVCAR-8; assay: Cytotoxicity against human OVCAR8 cells after 48 hrs by MTT assay; assay type: functional; conditions: OVCAR-8, 48 h
[21] = test system: OVCAR-3; assay: Cytotoxicity against human OVCAR3 cells after 48 hrs by MTT assay; assay type: functional; conditions: OVCAR-3, 48 h
[22] = test system: UACC-62; assay: Cytotoxicity against human UACC62 cells after 48 hrs by MTT assay; assay type: functional; conditions: UACC-62, 48 h
[23] = test system: M14; assay: Cytotoxicity against human M14 cells after 48 hrs by MTT assay; assay type: functional; conditions: M14, 48 h
[24] = test system: U-251; assay: Cytotoxicity against human U251 cells after 48 hrs by MTT assay; assay type: functional; conditions: U-251, 48 h
[25] = test system: SNB-75; assay: Cytotoxicity against human SNB75 cells after 48 hrs by MTT assay; assay type: functional; conditions: SNB-75, 48 h
[26] = test system: HCT-116; assay: Cytotoxicity against human HCT116 cells after 48 hrs by MTT assay; assay type: functional; conditions: HCT-116, 48 h
[27] = test system: NCI-H522; assay: Cytotoxicity against human NCI-H522 cells after 48 hrs by MTT assay; assay type: functional; conditions: NCI-H522, 48 h
[28] = test system: NCI-H460; assay: Cytotoxicity against human NCI-H460 cells after 48 hrs by MTT assay; assay type: functional; conditions: NCI-H460, 48 h
[29] = test system: NCI-H23; assay: Cytotoxicity against human NCI-H23 cells after 48 hrs by MTT assay; assay type: functional; conditions: NCI-H23, 48 h
[30] = test system: HOP-92; assay: Cytotoxicity against human HOP92 cells after 48 hrs by MTT assay; assay type: functional; conditions: HOP-92, 48 h
[31] = test system: NCI-H226; assay: Cytotoxicity against human NCI-H226 cells after 48 hrs by MTT assay; assay type: functional; conditions: NCI-H226, 48 h
[32] = Cytotoxicity against human EKVX cells after 48 hrs by MTT assay; assay type: functional
[33] = test system: A549; assay: Cytotoxicity against human A549 cells after 48 hrs by MTT assay; assay type: functional, cell-based; conditions: A549, 48 h; procedure, shortened: as §2
[34] = test system: A549; assay: Cell cycle arrest at human A549 cells assessed as accumulation at G0/G1 phase at 2 uM after 48 hrs by propidium iodide-staining-based FACS flow cytometric analysis (reference value: 81.33%); assay type: functional
[35] = test system: SR; assay: Cytotoxicity against human SR cells after 48 hrs by MTT assay; assay type: functional
[36] = test system: K562; assay: Cytotoxicity against human K562 cells after 48 hrs by MTT assay; assay type: functional; conditions: K562, 48 h
[37] = test system: CCRF-CEM; assay: Cytotoxicity against human CCRF-CEM cells after 48 hrs by MTT assay; assay type: functional

Q: What does the source list for `O=C(Nc1nc2ccccc2s1)c1cc(-c2ccc(F)cc2)n2nc(-c3ccccc3)cc2n1`?
A: Activity [1]: Active; Activity [2]: Active; Activity [3]: Active; Activity [4]: Active; Activity [5]: Active; Activity [6]: Active; Activity [7]: 44.54%; Activity [8]: 6.1%; Activity [9]: 6.8%; IC50 [10]: 2.63 µM; GI50 [11]: 3.3 µM; Activity [12]: 3.75%; GI50 [13]: 2.3 µM; GI50 [14]: 5.2 µM; IC50 [14]: 2.29 µM; GI50 [15]: 4.9 µM; IC50 [15]: 2.08 µM; GI50 [16]: 2.5 µM; GI50 [17]: 2.2 µM; IC50 [17]: 3.46 µM; GI50 [18]: 2.1 µM; GI50 [19]: 1.8 µM; GI50 [20]: 2.1 µM; GI50 [21]: 1.9 µM; GI50 [22]: 3.7 µM; GI50 [23]: 3.1 µM; GI50 [24]: 2 µM; GI50 [25]: 1.7 µM; GI50 [26]: 2.7 µM; GI50 [27]: 2.5 µM; GI50 [28]: 2.1 µM; GI50 [29]: 2.8 µM; GI50 [30]: 1.6 µM; GI50 [31]: 6.3 µM; GI50 [32]: 6.6 µM; GI50 [33]: 2.7 µM; IC50 [33]: 1.94 µM; Activity [34]: 28.75%; GI50 [35]: 3.9 µM; GI50 [36]: 4.2 µM; GI50 [37]: 1.8 µM

Q: Which results are given for `COc1cc(-c2cc(C(=O)Nc3nc4ccccc4s3)nc3cc(-c4ccccc4)nn23)cc(OC)c1OC`?
A: Activity [1]: Active; Activity [2]: Active; Activity [3]: Active; Activity [4]: Active; Activity [5]: Active; Activity [6]: Active; Activity [7]: 40.05%; Activity [8]: 5.9%; Activity [9]: 6.32%; IC50 [10]: 7.07 µM; GI50 [11]: 21.4 µM; Activity [12]: 9.05%; GI50 [13]: 5.6 µM; GI50 [14]: 22.4 µM; IC50 [14]: 2.88 µM; GI50 [15]: 65 µM; IC50 [15]: 3.16 µM; GI50 [16]: 6.2 µM; GI50 [17]: 45.7 µM; IC50 [17]: 4.36 µM; GI50 [18]: 2.5 µM; GI50 [19]: 9.2 µM; GI50 [20]: 5.3 µM; GI50 [21]: 13.3 µM; GI50 [22]: 14.4 µM; GI50 [23]: 2.3 µM; GI50 [24]: 5.1 µM; GI50 [25]: 2.7 µM; GI50 [26]: 4.5 µM; GI50 [27]: 1.9 µM; GI50 [28]: 29 µM; GI50 [29]: 11.5 µM; GI50 [30]: 0.7 µM; GI50 [31]: 27 µM; GI50 [32]: 42 µM; IC50 [33]: 2.01 µM; Activity [34]: 32.18%; GI50 [35]: 19.7 µM; GI50 [36]: 25 µM; GI50 [37]: 54 µM

— ChEMBL document CHEMBL2384939, “Synthesis of pyrazolo[1,5-a]pyrimidine linked aminobenzothiazole conjugates as potential anticancer agents” (Bioorg Med Chem Lett, 2013)
